This note sets out measurements from ChEMBL document CHEMBL1275292, “Design and synthesis of bioactive adamantanaminoalcohols and adamantanamines” (Eur J Med Chem, 2010).

Structures are written as SMILES. The source made the active and inactive calls. The calls are words filed in the database; no cut-off is given here. Some results are limits rather than exact numbers.

Series [1] in a line: Cytotoxicity against MDCK cells by MTS assay. It counts as cell-based, Canis lupus familiaris. The following applies: dog. Background: Tetrazolium dyes change colour on reduction, which living cells bring about.
The test system of series [2] is H3N2 subtype. In words: Antiviral activity against Influenza A virus (A/Hong Kong/7/1987(H3N2)) infected in MDCK cells assessed as inhibition of virus-induced cytopathogenicity at 500 uM by MTS assay. It is filed as functional, organism-based. For orientation: Protection from cytopathic effect is a common read-out in antiviral testing.
In series [3] the test system is Trypanosoma brucei. Kind of series: Antiparasitic activity against Trypanosoma brucei 427 bloodstream forms assessed as inhibition of parasite growth after 48 hrs. It is filed as functional, organism-based. The essentials:
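Bloodstream-form T. brucei strain 427 were grown at 37 °C and pH 7.4 in modified Iscove's medium, in 4 ml cultures for 48 h across a drug range of 0.1 to 25. Cell densities were counted by hemocytometer and growth was expressed as % of untreated controls. IC50 and IC90 were derived from these counts, as mean ± SD of three experiments.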

Series [4] in a line: Selectivity index, ratio of MCC for MDCK cells to EC50 for Influenza A virus (A/Hong Kong/7/1987(H3N2)). Particulars: dog, read-out: Selectivity Index. It counts as toxicity, cell-based.
Series [5] deals with H3N2 subtype. In words: Antiviral activity against Influenza A virus (A/Hong Kong/7/1987(H3N2)) infected in MDCK cells assessed as inhibition of virus-induced cytopathogenicity by MTS assay. It is filed as functional, organism-based. Summed up: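 MDCK cells infected with influenza A/HK/7/87 (H3N2), whose M2 carries serine at position 31. Virus-induced cytopathic effect was read after multiple replication cycles at 72 h post infection by microscopic scoring and by a colorimetric formazan MTS cell-viability assay. EC50 is the concentration giving 50% inhibition of CPE by MTS. Compounds were tested as hydrochlorides, aminoalcohols as free bases. Values are mean ± SD with the number of independent determinations.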

Series [6] has as its system Trypanosoma brucei. In words: Antiparasitic activity against Trypanosoma brucei 427 bloodstream forms assessed as inhibition of parasite growth at 5 ug/mL after 48 hrs. The following applies: Trypanosoma brucei, 427, 48 h; read-out: GI. It is filed as functional.
[7] abbreviates: Trypanosoma brucei, 427, 48 h, read-out: IC50.

In series [1], `NC1C2CC3CC(C2)CC1(c1ccccc1)C3` (centres undefined) displayed an MCC of 218 µM. Moreover, in series [2], the inhibition result is “inactive”. For the same compound, the IC90 (as a rule, the concentration at which the effect reaches the 90% level) in series [3] (Trypanosoma brucei, 427, 48 h) is over 20 µM. The IC50 (usually the concentration that inhibits the measured activity by half) in series [3] (setting [7]) came out at 11.1 µM.
Consider `NCCC1(O)C2CC3CC(C2)CC1C3` (centres undefined), for which the MCC in series [1] was determined as 17 µM. Also, the selectivity ratio in series [4] came to 3. Also, the EC50 – broadly, the concentration at which the effect is half-maximal – in series [5] stood at 6.24 µM. For the same compound, the inhibition of growth at 5 µg/mL in series [6] amounted to 30%. In series [3], the IC50 result was “Not Active”.
Take `CN(C)CCCC12CC3CC(CC(C3)C1O)C2` (centres undefined): the MCC in series [1] was over 250 µM. Further, the inhibition entry in series [2] was “inactive”. In addition, the IC90 in series [3] (Trypanosoma brucei, 427, 48 h) came to 1.8 µM. Also, in series [3] (setting [7]), the IC50 is 0.84 µM.
For `NCC1(CO)C2CC3CC(C2)CC1C3` (centres undefined), the MCC in series [1] amounted to 87 µM. The selectivity ratio in series [4] came to 256. Further, the concentration giving a half-maximal response (EC50) in series [5] was 0.34 µM. Also, the inhibition of growth at 5 µg/mL in series [6] amounted to 30%. For the same compound, the IC50 entry in series [3] is “Not Active”.
As for `CN(C)CCC[C@]1(O)CC2CC3CC(C2)C1C3` (some centres undefined), the MCC in series [1] was over 250 µM. The inhibition result in series [2] is “inactive”. For the same compound, the 90% effect concentration (IC90) in series [3] (Trypanosoma brucei, 427, 48 h) worked out at 1.7 µM. For the same compound, the half-inhibitory concentration (IC50) in series [3] (setting [7]) was 0.84 µM.
For `CNC1(c2ccccn2)C2CC3CC(C2)CC1C3` (centres undefined) the same measures were 264 µM, “inactive”, over 25 µM and 24.6 µM.
As for `NCC1(O)C2CC3CC(C2)CC1C3` (centres undefined), the inhibition entry in series [2] is “inactive”. In addition, the inhibition of growth at 5 µg/mL in series [6] came out at 30%. The concentration for half-maximal inhibition (IC50) entry in series [3] is recorded as “Not Active”.
For the compound `CNC(CN)C12CC3CC(CC(C3)C1)C2` (centres undefined), the MCC in series [1] turned out to be 404 µM. The inhibition entry in series [2] was “inactive”. Moreover, the IC90 in series [3] (Trypanosoma brucei, 427, 48 h) was determined as 7.8 µM. In series [3] (setting [7]), the IC50 is 5.2 µM.
In series [1], `NCCC1(O)CC2CC3CC(C2)C1C3` (centres undefined) showed an MCC of 512 µM. The selectivity ratio in series [4] is 67. Besides, the EC50 in series [5] came to 7.68 µM. Moreover, in series [6], the inhibition of growth at 5 µg/mL was determined as 30%. In addition, the IC50 result in series [3] is reported as “Not Active”.
As for `OC1(C2CCCCN2)C2CC3CC(C2)CC1C3` (centres undefined), the MCC in series [1] was 208 µM. In addition, the inhibition entry in series [2] is “inactive”. In addition, the inhibition of growth at 5 µg/mL in series [6] was found to be 30%. For the same compound, the concentration for half-maximal inhibition (IC50) entry in series [3] is “Not Active”.
`NC12CC3CC(CC(C3)C1)C2` [AMANTADINE] gave an MCC in series [1] of over 100 µM. Besides, the selectivity ratio in series [4] is over 51. For the same compound, in series [5], the EC50 was determined as 2 µM.
With `CC(N)C12CC3CC(CC(C3)C1)C2` (centres undefined) [RIMANTADINE], the MCC in series [1] is over 100 µM. Also, in series [4], the selectivity ratio is over 276. For the same compound, the EC50 in series [5] was at most 0.362 µM. The IC90 in series [3] (Trypanosoma brucei, 427, 48 h) came to 14 µM.
Consider `CN(C)CCCC12CC3CC(CC(C3)C1N)C2` (centres undefined), for which the MCC in series [1] was over 200 µM. For the same compound, the inhibition entry in series [2] was “inactive”. The inhibition of growth at 5 µg/mL in series [6] stood at 30%. Also, the IC50 entry in series [3] is on record as “Not Active”.
For `NC1CC2CC3CC(C2)C1C3` (centres undefined), in series [1], the MCC was 107 µM. In addition, the selectivity ratio in series [4] was found to be 69. Besides, the EC50 in series [5] turned out to be 1.5 µM. Also, the inhibition of growth at 5 µg/mL in series [6] was 30%. Also, the IC50 result in series [3] is recorded as “Not Active”.
Consider `NCCC12CC3CC(CC(C3)C1O)C2` (centres undefined), for which, in series [1], the MCC is 512 µM. Besides, the selectivity ratio in series [4] turned out to be 60. Moreover, in series [5], the EC50 turned out to be 8.6 µM. The inhibition of growth at 5 µg/mL in series [6] was found to be 30%. Besides, the IC50 result in series [3] is “Not Active”.
Consider `NC(=O)c1ncn([C@@H]2O[C@H](CO)[C@@H](O)[C@H]2O)n1` [RIBAVIRIN], for which the EC50 in series [5] turned out to be 8.7 µM.
Consider `NC1(CO)C2CC3CC(C2)CC1C3` (centres undefined), for which the MCC in series [1] was over 459 µM. Also, the selectivity ratio in series [4] was over 314. For the same compound, the EC50 in series [5] turned out to be 1.46 µM. In addition, in series [3] (Trypanosoma brucei, 427, 48 h), the IC90 is 18.2 µM. For the same compound, the half-maximal inhibitory concentration (IC50) in series [3] (setting [7]) stood at 9.4 µM.
